This note sets out measurements from paper PMC2834874 (Bioorganic & medicinal chemistry letters, 2010).

What all share (type): cell-based
Assay [1] concerns the target T1, M1 (Homo sapiens, UniProt P11229).
T1 sequence (P11229 1-460): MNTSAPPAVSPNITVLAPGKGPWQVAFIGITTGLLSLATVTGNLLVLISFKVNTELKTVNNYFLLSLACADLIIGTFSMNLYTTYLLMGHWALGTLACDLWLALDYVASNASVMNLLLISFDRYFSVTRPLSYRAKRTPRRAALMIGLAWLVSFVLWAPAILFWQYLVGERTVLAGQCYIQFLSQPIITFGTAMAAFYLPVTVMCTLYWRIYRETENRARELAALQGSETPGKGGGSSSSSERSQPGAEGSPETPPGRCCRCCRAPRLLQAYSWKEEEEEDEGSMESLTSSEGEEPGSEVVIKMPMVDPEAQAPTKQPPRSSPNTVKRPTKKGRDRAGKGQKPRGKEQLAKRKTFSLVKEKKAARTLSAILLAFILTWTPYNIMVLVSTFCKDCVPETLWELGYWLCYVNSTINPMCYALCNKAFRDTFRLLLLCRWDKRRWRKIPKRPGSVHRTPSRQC
Kind of assay: ACh CRC fold-shift experiments, calcium mobilization in M1 CHO cells. A digest of the protocol:
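ACh concentration-response curve run alone and with the test compound at 10 μM or 30 μM. Intracellular calcium mobilization measured in CHO cells expressing M1. The fold leftward shift of the ACh curve is taken, and intrinsic allosteric agonism is recorded from the response to compound alone. Values are means of at least three independent determinations.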
(In general: A change in cytosolic calcium serves as a functional read-out for many receptors and channels.)

In a further assay the target is T2, M5 (Homo sapiens, UniProt P08912).
T2 sequence (P08912 1-532): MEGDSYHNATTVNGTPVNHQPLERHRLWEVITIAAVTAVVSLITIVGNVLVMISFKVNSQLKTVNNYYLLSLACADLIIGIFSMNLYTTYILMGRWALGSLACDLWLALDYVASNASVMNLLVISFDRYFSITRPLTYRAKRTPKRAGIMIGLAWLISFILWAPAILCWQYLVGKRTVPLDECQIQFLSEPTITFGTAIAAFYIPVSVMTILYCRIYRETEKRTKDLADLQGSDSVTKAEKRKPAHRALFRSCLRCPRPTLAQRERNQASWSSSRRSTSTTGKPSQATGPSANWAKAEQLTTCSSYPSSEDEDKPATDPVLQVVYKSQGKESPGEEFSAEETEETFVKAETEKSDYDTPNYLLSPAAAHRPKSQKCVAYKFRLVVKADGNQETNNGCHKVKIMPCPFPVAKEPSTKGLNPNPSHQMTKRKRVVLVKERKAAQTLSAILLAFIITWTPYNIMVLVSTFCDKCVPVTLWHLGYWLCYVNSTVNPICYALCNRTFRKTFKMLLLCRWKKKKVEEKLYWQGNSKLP
Kind of assay: Potentiation of ~EC20 ACh, calcium mobilization in M5 CHO cells. Summed up: (§1)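 Potentiation of an ~EC20 ACh response read as intracellular calcium mobilization in CHO cells expressing single receptor subtypes. M2 and M4 lines are co-transfected with chimeric Gqi5 to couple to calcium, while M3 and M5 lines are used directly. Data are means of independent determinations.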

The target of the next assay is M3 (Homo sapiens, UniProt P20309). Briefly: Potentiation of ~EC20 ACh, calcium mobilization in M3 CHO cells. Summed up:
as §1

Assay [2] concerns the target T1, M1. The conditions noted are these: M1 EC50 ratio.
The target of another assay is T3, M2 (Homo sapiens, UniProt P08172).
T3 sequence (P08172 1-466): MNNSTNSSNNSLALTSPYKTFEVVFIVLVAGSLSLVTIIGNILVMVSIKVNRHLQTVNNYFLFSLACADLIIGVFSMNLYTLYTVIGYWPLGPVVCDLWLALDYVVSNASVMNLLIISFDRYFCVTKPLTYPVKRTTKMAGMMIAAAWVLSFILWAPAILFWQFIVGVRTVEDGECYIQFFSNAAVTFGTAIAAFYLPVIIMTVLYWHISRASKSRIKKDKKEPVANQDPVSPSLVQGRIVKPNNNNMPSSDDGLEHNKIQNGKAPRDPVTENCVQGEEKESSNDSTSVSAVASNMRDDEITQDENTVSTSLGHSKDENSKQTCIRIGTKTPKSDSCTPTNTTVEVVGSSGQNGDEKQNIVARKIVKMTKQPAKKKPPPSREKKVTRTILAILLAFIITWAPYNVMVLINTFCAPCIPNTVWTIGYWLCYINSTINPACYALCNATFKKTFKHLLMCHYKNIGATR
Kind of assay: Potentiation of ~EC20 ACh, calcium mobilization in M2/Gqi5 CHO cells. The conditions noted are these: up to 30 μM. Summed up: as §1

In a further assay the target is T4, M4 (Homo sapiens, UniProt P08173).
T4 sequence (P08173 1-479): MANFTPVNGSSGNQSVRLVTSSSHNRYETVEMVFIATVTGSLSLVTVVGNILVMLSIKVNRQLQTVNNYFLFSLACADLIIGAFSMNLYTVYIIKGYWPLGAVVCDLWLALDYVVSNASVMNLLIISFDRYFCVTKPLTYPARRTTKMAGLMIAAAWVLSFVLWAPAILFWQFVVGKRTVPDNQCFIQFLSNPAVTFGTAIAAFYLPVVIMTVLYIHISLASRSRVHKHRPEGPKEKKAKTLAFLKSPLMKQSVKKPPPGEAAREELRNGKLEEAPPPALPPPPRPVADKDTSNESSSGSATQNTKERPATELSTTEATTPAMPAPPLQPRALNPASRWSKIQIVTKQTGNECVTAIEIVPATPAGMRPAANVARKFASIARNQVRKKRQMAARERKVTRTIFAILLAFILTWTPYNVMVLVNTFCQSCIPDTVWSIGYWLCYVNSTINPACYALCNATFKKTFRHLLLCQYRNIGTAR
Briefly: Potentiation of ~EC20 ACh, calcium mobilization in M4/Gqi5 CHO cells. The conditions noted are these: up to 30 μM. Summed up:
as §1

The structures appear in SMILES notation.

Sequence of M3 (P20309 whole entry): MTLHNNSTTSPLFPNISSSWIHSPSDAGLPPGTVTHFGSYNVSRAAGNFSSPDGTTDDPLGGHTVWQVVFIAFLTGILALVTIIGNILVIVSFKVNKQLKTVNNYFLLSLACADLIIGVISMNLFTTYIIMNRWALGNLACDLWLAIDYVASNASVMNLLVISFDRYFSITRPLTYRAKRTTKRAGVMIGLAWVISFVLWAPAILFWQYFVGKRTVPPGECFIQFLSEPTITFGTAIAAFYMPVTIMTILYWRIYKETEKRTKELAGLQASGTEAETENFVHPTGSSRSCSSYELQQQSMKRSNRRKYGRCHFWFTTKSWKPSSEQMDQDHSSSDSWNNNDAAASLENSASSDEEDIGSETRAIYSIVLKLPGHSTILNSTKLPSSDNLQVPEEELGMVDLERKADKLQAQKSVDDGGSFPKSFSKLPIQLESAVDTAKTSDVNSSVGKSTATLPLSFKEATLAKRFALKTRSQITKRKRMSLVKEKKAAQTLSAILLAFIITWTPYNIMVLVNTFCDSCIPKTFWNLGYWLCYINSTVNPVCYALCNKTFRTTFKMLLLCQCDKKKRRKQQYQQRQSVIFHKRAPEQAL

For `Cn1cc(-c2ccc(CN3C(=O)C(=O)c4ccccc43)cc2)cn1` [Compound 9a], the “Fold-shift of the ACh CRC at M5” value at M1 [1] (10 μM compound) is “approximately 5 fold”. Also, at M1 [1] (M1 fold-shift experiment, at 30 μM), the intrinsic allosteric agonism is roughly 30%. Besides, the “selectivity versus M5” value at M5 (CRC in presence of ~EC20 ACh) is reported as “good selectivity”. Moreover, the “selectivity versus M3” value on M3 (CRC in presence of ~EC20 ACh) is given as “good selectivity”.
Consider `Cn1cc(-c2ccc(CN3C(=O)C(=O)c4ccccc43)c(F)c2)cn1` [Compound 12a], for which the “Fold-shift of the ACh CRC at M5” value on M1 [1] (30 μM compound) is given as “approximately 3 fold”. Also, on M1 [2], the “increase in potency over VU0365137 (9a)” value was “three-fold increase”. For the same compound, the “activation of M5” value on M5 (up to 30 μM) is “minimal/no activation”. The “activation of M3” value on M3 (up to 30 μM) is “minimal/no activation”. Also, the “activation of M2” value on M2 is “minimal/no activation”. In addition, the “activation of M4” value on M4 is “minimal/no activation”.
